Results pooled from the literature.
Compare with care: the assays were run in different laboratories.
Target: Serine/threonine-protein kinase PknB (pknB, Mycobacterium tuberculosis, UniProt P9WI81)

CN(CCCC(F)(F)F)c1nccc(-c2cnn3ncccc23)n1
remaining binding (binding; 1 µM): 89%

CC1=C(C#N)C(c2ccc3c(c2)c(NC(=O)c2ccccc2C)nn3C)C(C#N)=C(C)N1
remaining binding (cell-free assay; competition with immobilised ligand; 1 µM): 97%

O=C(Nc1c[nH]nc1C(=O)NC1CCNCC1)c1cc(F)cc(F)c1
remaining binding (binding; competition with immobilised ligand; 1 µM): 100%

COc1ccnn2ncc(-c3ccnc(N(C)C)n3)c12
remaining binding (binding; 1 µM): 100%

FC(F)(F)Oc1cccc(-c2cnc3ccc(-c4ccncc4)nn23)c1
remaining binding (cell-free assay; competition with immobilised ligand; 5 µM): 31%

F[C@@H]1CCN(c2nccc(-c3cnn4ncccc34)n2)C1
remaining binding (binding; 1 µM): 100%

CS(=O)(=O)N1CCCC(NC(=O)[C@H](CCC2CCCCC2)NC(=O)c2ccc(CNc3ncnc4c3nnn4-c3ccccc3)cc2)C1 (stereo partly drawn)
remaining binding (cell-free assay; competition with immobilised ligand; 0.1 µM): 90%

Cc1nn(C)cc1-c1nc2c(N3CCN(Cc4ccc(Cl)cc4)CC3)c(Cl)cnc2[nH]1
remaining binding (binding; competition with immobilised ligand; 1 µM): 56%

C=CC(=O)N1CCC(C(=O)NCC(=O)N2CCN(c3nc(-c4cnc(N)nc4C(F)F)nc(N4CCOCC4)n3)CC2)CC1
remaining binding (binding; competition with immobilised ligand; 1 µM): 67%

C[C@@H](c1ccc(-n2cnc3c(N)ncnc32)cc1)N1CCc2nn(C)c(Cc3ccccc3)c2C1=O
remaining binding (binding; competition with immobilised ligand; 0.1 µM): 96%

N[C@H]1CCN(c2nccc(-c3cnn4ncccc34)n2)C1
remaining binding (binding; 1 µM): 98%

Cc1c(NC(=O)c2cc(C(N)=O)nc3cc(F)ccc23)c(C(F)(F)F)nn1Cc1ccc(C#N)cc1
remaining binding (cell-free assay; competition with immobilised ligand; 1 µM): 78%

CNC(=O)[C@@H]1CC[C@@H](n2c(-c3ccc4cnccc4c3)nc3ccc(C(=O)NCc4cccc(C(N)=O)c4)cc32)C1
remaining binding (binding; competition with immobilised ligand; 1 µM): 96%

COc1ccc2c(c1)O[C@@H](c1ccc(OC)c(OC)c1)C[C@H]2NC(=O)C1(c2ccc3c(c2)OC(F)(F)O3)CC1
remaining binding (cell-free assay; competition with immobilised ligand; 1 µM): 85%

CN(c1nccc(-c2cnn3ncccc23)n1)C1CC1
remaining binding (binding; 1 µM): 100%
